Measurements taken from ChEMBL document CHEMBL1153459, “Tetrahydropyridine derivatives with inhibitory activity on the production of proinflammatory cytokines: part 1” (Bioorg Med Chem Lett, 2009).

test system: Blood; test: Inhibition of LPS-induced TNFalpha production in human whole blood by immunoassay; format: functional, tissue-based; details: not given
Summary of the method: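 Human whole blood from consenting volunteers, 988 µL aliquots, was mixed with compound in DMSO and LPS at a final 10 µg/mL, then incubated 6 h at 37 °C. Samples were chilled and spun, and plasma TNFα was measured by immunoassay. Percent inhibition was taken relative to LPS control after subtracting the unstimulated negative control. IC50 from N = 3–4.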

IC50	Structure (SMILES)
> 30 µM	OC1(c2c[nH]c(-c3ccc(F)cc3)c2-c2ccncc2)CCNCC1
4.76 µM	NCCCc1c[nH]c(-c2ccc(F)cc2)c1-c1ccncc1
> 30 µM	NCc1c[nH]c(-c2ccc(F)cc2)c1-c1ccncc1
> 30 µM	Fc1ccc(-c2[nH]cc(CCCN3CCSCC3)c2-c2ccncc2)cc1
14.7 µM	CNCCCc1c[nH]c(-c2ccc(F)cc2)c1-c1ccncc1
> 30 µM	Fc1ccc(-c2[nH]cc(CCCN3CCN(Cc4ccccc4)CC3)c2-c2ccncc2)cc1
> 30 µM	Fc1ccc(-c2[nH]cc(CCCN3CCOCC3)c2-c2ccncc2)cc1
> 30 µM	CC(=O)NCCCc1c[nH]c(-c2ccc(F)cc2)c1-c1ccncc1
28.4 µM	Fc1ccc(-c2[nH]cc(CCCN3CCCCC3)c2-c2ccncc2)cc1
22.4 µM	CN(C)CCCc1c[nH]c(-c2ccc(F)cc2)c1-c1ccncc1
> 30 µM	Fc1ccc(-c2[nH]cc(-c3ccncc3)c2-c2ccncc2)cc1
2.98 µM	Fc1ccc(-c2[nH]cc(C3CCNCC3)c2-c2ccncc2)cc1
13.8 µM	NCCCCc1c[nH]c(-c2ccc(F)cc2)c1-c1ccncc1
> 30 µM	CN1CCN(CCCc2c[nH]c(-c3ccc(F)cc3)c2-c2ccncc2)CC1
> 30 µM	Fc1ccc(-c2[nH]cc(CCCN3CCNCC3)c2-c2ccncc2)cc1

Structure (SMILES)	IC50
C[S+]([O-])c1ccc(-c2nc(-c3ccc(F)cc3)c(-c3ccncc3)[nH]2)cc1 (configuration not stated) [SB-203580]	6.4 µM
Fc1ccc(-c2[nH]cc(C3=CCNCC3)c2-c2ccncc2)cc1	1.86 µM

test system: Mus musculus; test: Inhibition of LPS-induced TNFalpha production in orally dosed mouse after 1 hr by ELISA; format: functional; details: po, read-out: ID50 (the source's name)
Summary of the method: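 Mice fasted overnight (water allowed), then given compound orally as a suspension in 0.5% CMC at 10 mL/kg; controls received vehicle alone. 30 min later LPS in saline was injected i.v. at 0.45 mg/10 mL/kg; normal mice got saline. After 1 h, heparinised vena cava blood was spun and plasma TNFα measured by ELISA. % inhibition was taken against normal and control mice; ID50 derived. N = 5.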

Structure (SMILES)	ED50
C[S+]([O-])c1ccc(-c2nc(-c3ccc(F)cc3)c(-c3ccncc3)[nH]2)cc1 (configuration not stated) [SB-203580]	27.9 mg/kg
Fc1ccc(-c2[nH]cc(C3CCNCC3)c2-c2ccncc2)cc1	17.9 mg/kg
Fc1ccc(-c2[nH]cc(C3=CCNCC3)c2-c2ccncc2)cc1	5.98 mg/kg

test system: Mus musculus; test: Inhibition of LPS-induced TNFalpha production in mouse at 20 mg/kg, po after 1 hr by ELISA; format: functional; details: not given
Summary of the method: (§1)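 Mice were fasted overnight with water allowed. Compound was given orally as a suspension in 0.5% CMC at 10 mL/kg. After 30 min, LPS in saline was injected iv at 0.45 mg/10 mL/kg. Heparinized vena cava blood was drawn 1 h later and plasma TNFα measured by ELISA. Percent inhibition was taken versus vehicle/LPS control after subtracting normal mice. N = 5.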

Structure (SMILES)	inhibition in vivo at 20 mg/kg
OC1(c2c[nH]c(-c3ccc(F)cc3)c2-c2ccncc2)CCNCC1	-2.7%

test system: Mus musculus; test: Inhibition of LPS-induced TNFalpha production in mouse at 50 mg/kg, po after 1 hr by ELISA; format: functional; details: not given; summary of the method: as §1

Structure (SMILES)	inhibition in vivo at 50 mg/kg
Fc1ccc(-c2[nH]cc(-c3ccncc3)c2-c2ccncc2)cc1	24.5%
